From ChEMBL document CHEMBL1765082, “Aminothiazolomorphinans with mixed κ and μ opioid activity” (J Med Chem, 2011) come the findings set out here.

Structures are written as SMILES. The source made the active and inactive calls. The calls are words filed in the database; no cut-off is given here. A value given as a limit tells only on which side of the number the result lay.

T1 sequence (P41145 whole entry): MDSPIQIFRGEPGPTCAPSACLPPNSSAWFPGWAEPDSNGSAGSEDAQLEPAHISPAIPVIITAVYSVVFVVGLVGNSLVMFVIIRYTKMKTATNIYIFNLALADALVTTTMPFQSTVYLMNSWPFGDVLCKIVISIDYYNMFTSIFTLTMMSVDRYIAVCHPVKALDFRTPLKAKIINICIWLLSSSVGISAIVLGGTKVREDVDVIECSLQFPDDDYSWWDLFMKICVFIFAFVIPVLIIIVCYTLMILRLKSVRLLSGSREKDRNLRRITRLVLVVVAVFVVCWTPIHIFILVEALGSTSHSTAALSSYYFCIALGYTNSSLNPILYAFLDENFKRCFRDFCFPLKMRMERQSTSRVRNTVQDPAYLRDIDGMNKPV
Mu-type opioid receptor, sequence (P35372 whole entry): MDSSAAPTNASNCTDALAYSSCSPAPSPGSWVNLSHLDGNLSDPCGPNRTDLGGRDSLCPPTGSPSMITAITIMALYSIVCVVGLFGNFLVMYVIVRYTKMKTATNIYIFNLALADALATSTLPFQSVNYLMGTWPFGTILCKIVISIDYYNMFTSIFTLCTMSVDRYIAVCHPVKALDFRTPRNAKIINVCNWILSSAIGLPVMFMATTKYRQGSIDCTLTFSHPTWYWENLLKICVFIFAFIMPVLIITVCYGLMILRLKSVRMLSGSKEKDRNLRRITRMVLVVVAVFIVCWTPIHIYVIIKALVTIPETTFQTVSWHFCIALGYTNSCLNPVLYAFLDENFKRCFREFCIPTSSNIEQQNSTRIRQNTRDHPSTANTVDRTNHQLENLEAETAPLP
Delta-type opioid receptor, sequence (P41143 whole entry): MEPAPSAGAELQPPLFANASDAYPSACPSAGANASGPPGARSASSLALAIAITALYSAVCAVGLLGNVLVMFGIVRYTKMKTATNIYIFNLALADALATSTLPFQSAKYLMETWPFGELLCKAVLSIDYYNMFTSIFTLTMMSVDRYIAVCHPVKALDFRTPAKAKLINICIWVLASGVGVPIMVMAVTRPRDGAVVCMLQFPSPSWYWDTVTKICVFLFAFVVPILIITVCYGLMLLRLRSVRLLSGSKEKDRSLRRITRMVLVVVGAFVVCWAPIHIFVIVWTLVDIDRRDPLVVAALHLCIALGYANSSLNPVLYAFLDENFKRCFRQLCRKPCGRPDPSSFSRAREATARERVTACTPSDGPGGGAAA

The first experiment concerns the target T1, Kappa-type opioid receptor (Homo sapiens, UniProt P41145). As to the kind of experiment: Displacement of [3H]U69593 from human kappa opioid receptor expressed in CHO cells after 60 mins by scintillation counting. The format is cell-based. In general terms: Loss of bound radioactivity is the signal in a displacement assay; it reports binding, not function.
As usually defined, the Ki is the dissociation constant of the complex between target and ligand, obtained from inhibition or displacement. A higher Ki goes with weaker binding. In turn, `CCCNc1nc2cc3c(cc2s1)C[C@@H]1[C@@H]2CCCC[C@]32CCN1CCCF` showed an inhibition constant Ki of 5.8 nM.

`CN(C)c1nc2cc3c(cc2s1)C[C@@H]1[C@@H]2CCCC[C@]32CCN1CCCF`: the inhibition constant (Ki) is 11 nM.

For `c1ccc(Nc2nc3cc4c(cc3s2)C[C@@H]2[C@@H]3CCCC[C@]43CCN2CC2CC2)nc1`, the inhibitory constant (Ki) was determined as 95 nM.

The molecule `CNc1nc2cc3c(cc2s1)C[C@@H]1[C@@H]2CCCC[C@]32CCN1CC1CCC1` registered an inhibition constant Ki of 2.4 nM.

Take `FC(F)(F)CNc1nc2cc3c(cc2s1)C[C@@H]1[C@@H]2CCCC[C@]32CCN1CC1CC1`: the inhibition constant Ki is 0.84 nM.

The molecule `CC(=O)Nc1nc2cc3c(cc2s1)C[C@@H]1[C@@H]2CCCC[C@]32CCN1CCCF` yielded an inhibitory constant (Ki) of 1.2 nM.

Take `c1ccc(Nc2nc3cc4c(cc3s2)C[C@@H]2[C@@H]3CCCC[C@]43CCN2CC2CC2)cc1`: affinity was put at a Ki of 21 nM.

As to `CCCNc1nc2cc3c(cc2s1)C[C@@H]1[C@@H]2CCCC[C@]32CCN1CC1CC1`, affinity was put at a Ki of 1.6 nM.

With `Oc1cccc(CNc2nc3cc4c(cc3s2)C[C@@H]2[C@@H]3CCCC[C@]43CCN2CC2CC2)c1`, the inhibition constant (Ki) amounted to 3.5 nM.

In turn, `COc1cccc(CNc2nc3cc4c(cc3s2)C[C@@H]2[C@@H]3CCCC[C@]43CCN2CC2CC2)c1` came in with an inhibition constant Ki of 4.8 nM.

Molecule `CC(=O)N(C)c1nc2cc3c(cc2s1)C[C@@H]1[C@@H]2CCCC[C@]32CCN1CC1CC1` yielded a Ki of 6.9 nM.

For a further experiment, the target named is T1, Kappa-type opioid receptor. As to the kind of experiment: Antagonist activity at human kappa opioid receptor expressed in CHO cells assessed as […] in U50488-induced [35S]GTPgammaS binding by scintillation counting. The format is functional, cell-based. Background: Binding of GTPγS marks nucleotide exchange on a G protein.
With `Oc1ccc2c(c1)[C@@]13CCCC[C@H]1[C@@H](C2)N(CC1CC1)CC3`, the result was inactive.

For `FC(F)(F)CNc1nc2cc3c(cc2s1)C[C@@H]1[C@@H]2CCCC[C@]32CCN1CC1CC1`, the outcome was inactive.

Another experiment concerns the target Mu-type opioid receptor (Homo sapiens, UniProt P35372). As to the kind of experiment: Displacement of [3H]DAMGO from human mu opioid receptor expressed in CHO cells after 60 mins by scintillation counting. The format is cell-based.
Molecule `CCCNc1nc2cc3c(cc2s1)C[C@@H]1[C@@H]2CCCC[C@]32CCN1CCCF` displayed a Ki of 24 nM.

As for `CN(C)c1nc2cc3c(cc2s1)C[C@@H]1[C@@H]2CCCC[C@]32CCN1CCCF`, the Ki was found to be 76 nM.

Consider `c1ccc(Nc2nc3cc4c(cc3s2)C[C@@H]2[C@@H]3CCCC[C@]43CCN2CC2CC2)nc1`, for which the inhibition constant (Ki) was 610 nM.

Turning to `CNc1nc2cc3c(cc2s1)C[C@@H]1[C@@H]2CCCC[C@]32CCN1CC1CCC1`, the inhibition constant Ki is 1.8 nM.

With `FC(F)(F)CNc1nc2cc3c(cc2s1)C[C@@H]1[C@@H]2CCCC[C@]32CCN1CC1CC1`, the affinity corresponds to a Ki of 21 nM.

As to `CC(=O)Nc1nc2cc3c(cc2s1)C[C@@H]1[C@@H]2CCCC[C@]32CCN1CCCF`, the affinity corresponds to a Ki of 15 nM.

Turning to `c1ccc(Nc2nc3cc4c(cc3s2)C[C@@H]2[C@@H]3CCCC[C@]43CCN2CC2CC2)cc1`, affinity was put at a Ki of 180 nM.

`CCCNc1nc2cc3c(cc2s1)C[C@@H]1[C@@H]2CCCC[C@]32CCN1CC1CC1` returned a Ki of 17 nM.

On to `Oc1cccc(CNc2nc3cc4c(cc3s2)C[C@@H]2[C@@H]3CCCC[C@]43CCN2CC2CC2)c1`, for which the Ki came to 9.9 nM.

`COc1cccc(CNc2nc3cc4c(cc3s2)C[C@@H]2[C@@H]3CCCC[C@]43CCN2CC2CC2)c1` displayed an inhibitory constant (Ki) of 9.1 nM.

In turn, `CC(=O)N(C)c1nc2cc3c(cc2s1)C[C@@H]1[C@@H]2CCCC[C@]32CCN1CC1CC1` displayed an inhibitory constant (Ki) of 110 nM.

The target of another experiment is T1, Kappa-type opioid receptor. As to the kind of experiment: Agonist activity at human kappa opioid receptor expressed in CHO cells assessed as [35S]GTPgammaS binding by scintillation counting. The format is functional, cell-based.
The EC50 is the midpoint of the concentration-response curve. In the case of `FC(F)(F)CNc1nc2cc3c(cc2s1)C[C@@H]1[C@@H]2CCCC[C@]32CCN1CC1CC1`, the half-maximal effective concentration (EC50) was 120 nM.

The target in the next experiment is T1, Kappa-type opioid receptor. As to the kind of experiment: Agonist activity at human kappa opioid receptor expressed in CHO cells assessed as [35S]GTPgammaS binding by scintillation counting relative to control. The format is functional, cell-based. Summed up: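 Membranes from CHO cells stably expressing human κ (15 μg protein/tube) or μ (7.5 μg protein/tube) opioid receptor, grown in DMEM with 10% FBS at 37 °C, 5% CO2. Twelve agonist concentrations were incubated 60 min at 30 °C in 50 mM Tris-HCl, 3 mM MgCl2, 100 mM NaCl, 0.2 mM EGTA, pH 7.4, with 3 μM GDP and [35S]GTPγS. Filtration, then scintillation counting. Stimulation expressed as percent over basal; ≥3 experiments in triplicate.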
As usually defined, the Emax is the maximal effect, on the per cent scale that the assay sets. In the case of `FC(F)(F)CNc1nc2cc3c(cc2s1)C[C@@H]1[C@@H]2CCCC[C@]32CCN1CC1CC1`, the maximal response (Emax) was 120%.

For the next experiment, the target named is Delta-type opioid receptor (Homo sapiens, UniProt P41143). As to the kind of experiment: Displacement of [3H]Naltrindole from human delta opioid receptor expressed in CHO cells after 3 hrs by scintillation counting. The format is cell-based. Summed up:
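Membranes from CHO cells expressing human κ, μ or δ opioid receptor were incubated with 12 compound concentrations and a receptor-selective radioligand at 25 °C in 50 mM Tris-HCl, pH 7.5. […] Nonspecific binding was defined with 10 μM naloxone. Ki reported as mean ± SEM, three experiments in triplicate.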
Turning to `CCCNc1nc2cc3c(cc2s1)C[C@@H]1[C@@H]2CCCC[C@]32CCN1CCCF`, the inhibitory constant (Ki) turned out to be 120 nM.

Turning to `CN(C)c1nc2cc3c(cc2s1)C[C@@H]1[C@@H]2CCCC[C@]32CCN1CCCF`, the inhibitory constant (Ki) came out at 420 nM.

For the molecule `c1ccc(Nc2nc3cc4c(cc3s2)C[C@@H]2[C@@H]3CCCC[C@]43CCN2CC2CC2)nc1`, the Ki was > 10000 nM.

Regarding `CNc1nc2cc3c(cc2s1)C[C@@H]1[C@@H]2CCCC[C@]32CCN1CC1CCC1`, the affinity corresponds to a Ki of 47 nM.

`FC(F)(F)CNc1nc2cc3c(cc2s1)C[C@@H]1[C@@H]2CCCC[C@]32CCN1CC1CC1`: affinity was put at a Ki of 180 nM.

`CC(=O)Nc1nc2cc3c(cc2s1)C[C@@H]1[C@@H]2CCCC[C@]32CCN1CCCF`: the Ki stood at 220 nM.

For the molecule `c1ccc(Nc2nc3cc4c(cc3s2)C[C@@H]2[C@@H]3CCCC[C@]43CCN2CC2CC2)cc1`, the inhibitory constant (Ki) stood at 140 nM.

For `CCCNc1nc2cc3c(cc2s1)C[C@@H]1[C@@H]2CCCC[C@]32CCN1CC1CC1`, the inhibition constant Ki came to 79 nM.

`Oc1cccc(CNc2nc3cc4c(cc3s2)C[C@@H]2[C@@H]3CCCC[C@]43CCN2CC2CC2)c1` came in with a Ki of 29 nM.

`COc1cccc(CNc2nc3cc4c(cc3s2)C[C@@H]2[C@@H]3CCCC[C@]43CCN2CC2CC2)c1` came in with a Ki of 34 nM.

In the case of `CC(=O)N(C)c1nc2cc3c(cc2s1)C[C@@H]1[C@@H]2CCCC[C@]32CCN1CC1CC1`, the inhibitory constant (Ki) came to 1100 nM.

A further experiment is filed under the species Homo sapiens. As to the kind of experiment: Selectivity ratio of Ki for human mu opioid receptor to Ki for human kappa opioid receptor.
On to `Nc1nc2cc3c(cc2o1)[C@@]12CCCC[C@H]1[C@@H](C3)N(CC1CC1)CC2`, for which the Ratio Ki is 3.

Consider `CCCNc1nc2cc3c(cc2s1)C[C@@H]1[C@@H]2CCCC[C@]32CCN1CCCF`, for which the Ratio Ki is 4.

`CN(C)c1nc2cc3c(cc2s1)C[C@@H]1[C@@H]2CCCC[C@]32CCN1CCCF`: the Ratio Ki was found to be 7.

As to `c1ccc(Nc2nc3cc4c(cc3s2)C[C@@H]2[C@@H]3CCCC[C@]43CCN2CC2CC2)nc1`, the Ratio Ki turned out to be 6.

Turning to `CNc1nc2cc3c(cc2s1)C[C@@H]1[C@@H]2CCCC[C@]32CCN1CC1CCC1`, the Ratio Ki came out at 1.

Consider `FC(F)(F)CNc1nc2cc3c(cc2s1)C[C@@H]1[C@@H]2CCCC[C@]32CCN1CC1CC1`, for which the Ratio Ki stood at 25.

With `CC(=O)Nc1nc2cc3c(cc2s1)C[C@@H]1[C@@H]2CCCC[C@]32CCN1CCCF`, the Ratio Ki was 13.

Regarding `c1ccc(Nc2nc3cc4c(cc3s2)C[C@@H]2[C@@H]3CCCC[C@]43CCN2CC2CC2)cc1`, the Ratio Ki was 9.

In the case of `CCCNc1nc2cc3c(cc2s1)C[C@@H]1[C@@H]2CCCC[C@]32CCN1CC1CC1`, the Ratio Ki is 11.

For the molecule `CN1CC[C@]23CCCC[C@H]2[C@H]1Cc1cc2sc(N)nc2cc13`, the Ratio Ki stood at 0.17.

Regarding `Oc1cccc(CNc2nc3cc4c(cc3s2)C[C@@H]2[C@@H]3CCCC[C@]43CCN2CC2CC2)c1`, the Ratio Ki stood at 3.

As to `COc1cccc(CNc2nc3cc4c(cc3s2)C[C@@H]2[C@@H]3CCCC[C@]43CCN2CC2CC2)c1`, the Ratio Ki is 2.

In the case of `CC(=O)N(C)c1nc2cc3c(cc2s1)C[C@@H]1[C@@H]2CCCC[C@]32CCN1CC1CC1`, the Ratio Ki amounted to 16.

For a further experiment, the species on record is Homo sapiens. As to the kind of experiment: Selectivity ratio of Ki for human delta opioid receptor to Ki for human kappa opioid receptor.
Take `Nc1nc2cc3c(cc2o1)[C@@]12CCCC[C@H]1[C@@H](C3)N(CC1CC1)CC2`: the Ratio Ki was > 192.

Take `CCCNc1nc2cc3c(cc2s1)C[C@@H]1[C@@H]2CCCC[C@]32CCN1CCCF`: the Ratio Ki is 21.

As to `CN(C)c1nc2cc3c(cc2s1)C[C@@H]1[C@@H]2CCCC[C@]32CCN1CCCF`, the Ratio Ki worked out at 38.

With `CNc1nc2cc3c(cc2s1)C[C@@H]1[C@@H]2CCCC[C@]32CCN1CC1CCC1`, the Ratio Ki was determined as 20.

`FC(F)(F)CNc1nc2cc3c(cc2s1)C[C@@H]1[C@@H]2CCCC[C@]32CCN1CC1CC1`: the Ratio Ki is 210.

Take `CC(=O)Nc1nc2cc3c(cc2s1)C[C@@H]1[C@@H]2CCCC[C@]32CCN1CCCF`: the Ratio Ki was 180.

For `c1ccc(Nc2nc3cc4c(cc3s2)C[C@@H]2[C@@H]3CCCC[C@]43CCN2CC2CC2)cc1`, the Ratio Ki is 7.

On to `CCCNc1nc2cc3c(cc2s1)C[C@@H]1[C@@H]2CCCC[C@]32CCN1CC1CC1`, for which the Ratio Ki was found to be 49.

Turning to `CN1CC[C@]23CCCC[C@H]2[C@H]1Cc1cc2sc(N)nc2cc13`, the Ratio Ki stood at 30.

As for `Oc1cccc(CNc2nc3cc4c(cc3s2)C[C@@H]2[C@@H]3CCCC[C@]43CCN2CC2CC2)c1`, the Ratio Ki amounted to 8.

For `COc1cccc(CNc2nc3cc4c(cc3s2)C[C@@H]2[C@@H]3CCCC[C@]43CCN2CC2CC2)c1`, the Ratio Ki stood at 7.

Consider `CC(=O)N(C)c1nc2cc3c(cc2s1)C[C@@H]1[C@@H]2CCCC[C@]32CCN1CC1CC1`, for which the Ratio Ki was determined as 160.
